Where a SMILES comes first, the peptide text is derived from it. Bridges are numbered along the chain shown (N, C = ends). [ ]: non-standard residue; d: D form. S5 = C=CCCC[C@](C)(N)C(=O)O
Columns and labels:
[1] = system: Human immunodeficiency virus 1; test: Antiviral activity against HIV-1 subtype B JRFL pseudovirus assessed as inhibition of viral infection in Ghost (3)X4/R5 cells after 48 hrs by Bright-Glo luciferase reporter gene assay; type: functional, organism-based, HIV-1 group M; conditions: Human immunodeficiency virus 1, JRFL
In short: (§1)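 Single-round env-pseudotyped luciferase reporter viruses were made in HEK293T cells with the pNL4-3.Luc.R-E backbone. Ghost(3)X4/R5 target cells (CD4, CXCR4, CCR5) were grown in DMEM with 10% heat-inactivated FBS at 37 °C, 5% CO2. Peptides in 3-fold dilutions were preincubated with 100 TCID50 of virus for 1 h at room temperature. The mixture was added at 10^4 cells/well for 48 h at 37 °C. IC50 came from a variable-slope dose-response fit of luciferase reduction versus controls.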

[2] = system: Human immunodeficiency virus 1; test: Antiviral activity against HIV1 subtype BC CNE15 pseudovirus assessed as inhibition of viral infection in Ghost (3)X4/R5 cells after 48 hrs by Bright-Glo luciferase reporter gene assay; type: functional, organism-based; conditions: Human immunodeficiency virus 1, subtype BC CNE15, 48 h; in short: as §1
[3] = system: Human immunodeficiency virus 1; test: Antiviral activity against HIV-1 subtype B HXB2 pseudovirus assessed as inhibition of viral infection in Ghost (3)X4/R5 cells after 48 hrs by Bright-Glo luciferase reporter gene assay; type: functional, organism-based; conditions: Human immunodeficiency virus 1, M:B_HXB2R; in short: as §1
[4] = system: Human immunodeficiency virus 1; test: Antiviral activity against HIV1 subtype CRF01_AE CNE55 pseudovirus assessed as inhibition of viral infection in Ghost (3)X4/R5 cells after 48 hrs by Bright-Glo luciferase reporter gene assay; type: functional, organism-based, HIV-1 CRF01_AE; conditions: Human immunodeficiency virus 1, CNE55, 48 h; in short: as §1
chymotrypsin = test: Drug metabolism assessed as chymotrypsin (unknown origin)-mediated compound degradation by measuring compound half life at 25 uM by HPLC analysis; type: ADME, Homo sapiens
In short: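 Peptide stock was 1 mM in DMSO, diluted into 50 mM PBS pH 7.4 containing chymotrypsin (0.5 ng/μL) and 50 mM CaCl2. Digestion ran at 30 °C. Remaining peptide was monitored by reversed-phase HPLC on a C4 column at 1.0 mL/min, acetonitrile/water with 0.1% TFA.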

[5] = system: Human immunodeficiency virus 1; test: Antiviral activity against HIV1 subtype CRF01_AE CNE5 pseudovirus assessed as inhibition of viral infection in Ghost (3)X4/R5 cells after 48 hrs by Bright-Glo luciferase reporter gene assay; type: functional, organism-based, HIV-1 CRF01_AE; conditions: Human immunodeficiency virus 1, CNE5, 48 h; in short: as §1
[6] = system: Human immunodeficiency virus 1; test: Antiviral activity against HIV1 subtype B' CNE11 pseudovirus assessed as inhibition of viral infection in Ghost (3)X4/R5 cells after 48 hrs by Bright-Glo luciferase reporter gene assay; type: functional, organism-based; conditions: Human immunodeficiency virus 1, subtype B' CNE11, 48 h; in short: as §1
[7] = system: Human immunodeficiency virus 1; test: Antiviral activity against HIV1 subtype B' CNE6 pseudovirus assessed as inhibition of viral infection in Ghost (3)X4/R5 cells after 48 hrs by Bright-Glo luciferase reporter gene assay; type: functional, organism-based; conditions: Human immunodeficiency virus 1, subtype B' CNE6, 48 h; in short: as §1
[8] = system: Human immunodeficiency virus 1; test: Antiviral activity against HIV-1 subtype B SF162 pseudovirus assessed as inhibition of viral infection in Ghost (3)X4/R5 cells after 48 hrs by Bright-Glo luciferase reporter gene assay; type: functional, organism-based; conditions: Human immunodeficiency virus 1, SF162 ISOLATE; in short: as §1
[9] = system: Human immunodeficiency virus 1; test: Antiviral activity against HIV1 subtype BC CNE30 pseudovirus assessed as inhibition of viral infection in Ghost (3)X4/R5 cells after 48 hrs by Bright-Glo luciferase reporter gene assay; type: functional, organism-based; conditions: Human immunodeficiency virus 1, subtype BC CNE30, 48 h; in short: as §1
[10] = system: Human immunodeficiency virus 1; test: Resistance index, ratio of IC50 for inhibition of gp41 I37T/N43K double mutant-mediated T20-resistant HIV1 NL4-3 viral infection in Ghost (3)X4/R5 cells to IC50 for inhibition of gp41-mediated HIV1 NL4-3 infection in Ghost (3)X4/R5 cells; type: cell-based
[11] = system: Human immunodeficiency virus 1; test: Resistance index, ratio of IC50 for inhibition of gp41 N43K mutant-mediated T20-resistant HIV1 NL4-3 viral infection in Ghost (3)X4/R5 cells to IC50 for inhibition of gp41-mediated HIV1 NL4-3 infection in Ghost (3)X4/R5 cells; type: cell-based
[12] = system: Human immunodeficiency virus 1; test: Resistance index, ratio of IC50 for inhibition of gp41 Q40H mutant-mediated T20-resistant HIV1 NL4-3 viral infection in Ghost (3)X4/R5 cells to IC50 for inhibition of gp41-mediated HIV1 NL4-3 infection in Ghost (3)X4/R5 cells; type: cell-based
[13] = system: Human immunodeficiency virus 1; test: Resistance index, ratio of IC50 for inhibition of gp41 V38A/N42T double mutant-mediated T20-resistant HIV1 NL4-3 viral infection in Ghost (3)X4/R5 cells to IC50 for inhibition of gp41-mediated HIV1 NL4-3 infection in Ghost (3)X4/R5 cells; type: cell-based
[14] = system: Human immunodeficiency virus 1; test: Resistance index, ratio of IC50 for inhibition of gp41 D36G mutant-mediated T20-resistant HIV1 NL4-3 viral infection in Ghost (3)X4/R5 cells to IC50 for inhibition of gp41-mediated HIV1 NL4-3 infection in Ghost (3)X4/R5 cells; type: cell-based
[15] = system: Human immunodeficiency virus 1; test: Resistance index, ratio of IC50 for inhibition of gp41 I37T mutant-mediated T20-resistant HIV1 NL4-3 viral infection in Ghost (3)X4/R5 cells to IC50 for inhibition of gp41-mediated HIV1 NL4-3 infection in Ghost (3)X4/R5 cells; type: cell-based
[16] = system: Human immunodeficiency virus 1; test: Resistance index, ratio of IC50 for inhibition of gp41 G36S/V38M double mutant-mediated T20-resistant HIV1 NL4-3 viral infection in Ghost (3)X4/R5 cells to IC50 for inhibition of gp41-mediated HIV1 NL4-3 infection in Ghost (3)X4/R5 cells; type: cell-based
[17] = system: Human immunodeficiency virus 1; test: Resistance index, ratio of IC50 for inhibition of gp41 V38A mutant-mediated T20-resistant HIV1 NL4-3 viral infection in Ghost (3)X4/R5 cells to IC50 for inhibition of gp41-mediated HIV1 NL4-3 infection in Ghost (3)X4/R5 cells; type: cell-based
[18] = system: Human immunodeficiency virus 1; test: Resistance index, ratio of IC50 for inhibition of gp41 V38M mutant-mediated T20-resistant HIV1 NL4-3 viral infection in Ghost (3)X4/R5 cells to IC50 for inhibition of gp41-mediated HIV1 NL4-3 infection in Ghost (3)X4/R5 cells; type: cell-based

Compound | IC50 [1] [nM] | IC50 [2] [nM] | IC50 [3] [nM] | IC50 [4] [nM] | half-life at 25 µM (chymotrypsin) [h] | IC50 [5] [nM] | IC50 [6] [nM] | IC50 [7] [nM] | IC50 [8] [nM] | IC50 [9] [nM] | Ratio IC50 [10] | Ratio IC50 [11] | Ratio IC50 [12] | Ratio IC50 [13] | Ratio IC50 [14] | Ratio IC50 [15] | Ratio IC50 [16] | Ratio IC50 [17] | Ratio IC50 [18]
CC[C@H](C)[C@H](NC(=O)[C@H](CCCCN)NC(=O)[C@H](CCCCN)NC(=O)[C@H](CC(=O)O)NC(=O)[C@H](Cc1c[nH]c2ccccc12)NC(=O)[C@H](CCC(=O)O)NC(=O)[C@H](CCC(=O)O)NC(=O)[C@H](Cc1c[nH]c2ccccc12)NC(=O)[C@@H](NC(=O)[C@H](CCSC)NC(C)=O)[C@@H](C)O)C(=O)N[C@@H](CCC(=O)O)C(=O)N[C@@H](CCC(=O)O)C(=O)N[C@@H](Cc1ccc(O)cc1)C(=O)N[C@H](C(=O)N[C@@]1(C)CCC/C=C\CCC[C@@](C)(C(=O)N[C@@H](CC(C)C)C(=O)N[C@H](C(=O)N[C@@H](CCCCN)C(=O)N[C@@H](CCCCN)C(=O)N[C@@H](CO)C(N)=O)[C@@H](C)CC)NC(=O)[C@H](CCC(=O)O)NC(=O)[C@H]([C@@H](C)CC)NC(=O)[C@H](CCCCN)NC1=O)[C@@H](C)O (Ac-MTWEEWDKKIEEYT[S5]KIE[S5]LIKKS-NH2; staple (Z) 15-19) | 8.7 | 14 | 0.5 | 82.3 | 8.25 | 27.7 | 8.8 | 10.4 | 14.4 | 71.7 |  |  |  |  |  |  |  |  | 
Ac-MTWEEWDKKIEEYTKKIEELIKKS-NH2 | 7.3 | 7.5 | 2.4 | 12.9 | 2.08 | 35 | 5.9 | 10.3 | 2.9 | 22.3 | 13 | 19 | 1.1 | 1.2 | 2.3 | 2.6 | 3.4 | 1.5 | 2.3
CC[C@H](C)[C@H](NC(=O)[C@H](CC(C)C)NC(=O)[C@H](CCC(=O)O)NC(=O)[C@H](CCC(=O)O)NC(=O)[C@@H](NC(=O)[C@H](CCCCN)NC(=O)[C@H](CCCCN)NC(=O)[C@@H](NC(=O)[C@H](Cc1ccc(O)cc1)NC(=O)[C@]1(C)CCC/C=C\CCC[C@](C)(NC(=O)[C@H](CC(=O)O)NC(=O)[C@H](Cc2c[nH]c3ccccc23)NC(=O)[C@H](CCC(=O)O)NC(=O)[C@H](CCC(=O)O)NC(=O)[C@H](Cc2c[nH]c3ccccc23)NC(=O)[C@@H](NC(=O)[C@H](CCSC)NC(C)=O)[C@@H](C)O)C(=O)N[C@@H](CCCCN)C(=O)N[C@@H]([C@@H](C)CC)C(=O)N[C@@H](CCC(=O)O)C(=O)N1)[C@@H](C)O)[C@@H](C)CC)C(=O)N[C@@H](CCCCN)C(=O)N[C@@H](CCCCN)C(=O)N[C@@H](CO)C(N)=O (Ac-MTWEEWD[S5]KIE[S5]YTKKIEELIKKS-NH2; staple (Z) 8-12) | 8.6 | 3.3 | 0.4 | 20.3 | 11.8 | 6.8 | 7.2 | 12.5 | 3.3 | 16.2 |  |  |  |  |  |  |  |  | 
CC[C@H](C)[C@H](NC(=O)[C@H](CC(C)C)NC(=O)[C@]1(C)CCC/C=C\CCC[C@](C)(NC(=O)[C@@H](NC(=O)[C@H](Cc2ccc(O)cc2)NC(=O)[C@]2(C)CCC/C=C\CCC[C@](C)(NC(=O)[C@H](CC(=O)O)NC(=O)[C@H](Cc3c[nH]c4ccccc34)NC(=O)[C@H](CCC(=O)O)NC(=O)[C@H](CCC(=O)O)NC(=O)[C@H](Cc3c[nH]c4ccccc34)NC(=O)[C@@H](NC(=O)[C@H](CCSC)NC(C)=O)[C@@H](C)O)C(=O)N[C@@H](CCCCN)C(=O)N[C@@H]([C@@H](C)CC)C(=O)N[C@@H](CCC(=O)O)C(=O)N2)[C@@H](C)O)C(=O)N[C@@H](CCCCN)C(=O)N[C@@H]([C@@H](C)CC)C(=O)N[C@@H](CCC(=O)O)C(=O)N1)C(=O)N[C@@H](CCCCN)C(=O)N[C@@H](CCCCN)C(=O)N[C@@H](CO)C(N)=O (Ac-MTWEEWD[S5]KIE[S5]YT[S5]KIE[S5]LIKKS-NH2; staple (Z) 8-12, 15-19) | 0.6 | 1.8 | 0.05 | 5.3 | 61.1 | 3.6 | 2.6 | 1.2 | 1 | 7.7 | 2.2 | 3.3 | 1.1 | 0.5 | 1.4 | 1.6 | 2.1 | 0.8 | 1
